Source: ChEMBL document CHEMBL4732210, “Discovery of new phenyl sulfonyl-pyrimidine carboxylate derivatives as the potential multi-target drugs with effective anti-Alzheimer's action: Design, synthesis, crystal structure and in-vitro biological evaluation” (Eur J Med Chem, 2021)

Key:
Acetylcholinesterase [1] = molecular target: T1, Acetylcholinesterase (Homo sapiens, UniProt P22303); assay: Inhibition of AChE in human erythrocytes using acetylthiocholineiodide as substrate pre-incubated for 10 mins followed by substrate addition and measured for 6 mins by DTNB reagent based Ellman's method; assay type: cell-based, Erythrocyte
Cholinesterase [2] = molecular target: T2, Cholinesterase (Homo sapiens, UniProt P06276); assay: Inhibition of BuChE in human serum using butyrylthiocholineiodide as substrate pre-incubated for 10 mins followed by substrate addition and measured for 6 mins by DTNB reagent based Ellman's method; assay type: cell-free
How it was run: (§1)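 AChE from human erythrocytes at 0.25 U/ml in 20 mM HEPES pH 8 with 0.1% Triton X-100, or BuChE from human serum at 0.25 U/ml in 0.1% gelatine. Substrate ATCI or BTCI at […], DTNB […], in 0.1 M PBS pH 7.4. Enzyme and inhibitor (DMSO stock, five concentrations) preincubated 10 min, then substrate added; rate followed 6 min at 37 °C. Non-enzymatic blank subtracted. Triplicates; IC50 from log concentration–percent inhibition curves.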

Acetylcholinesterase [3] = molecular target: T1, Acetylcholinesterase; assay: Inhibition of AChE (unknown origin) by DTNB reagent based Ellman's method
How it was run: as §1, with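 “Ellman assay with DTNB read at 412 nm. AChE” for “AChE”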

Cholinesterase [4] = molecular target: T2, Cholinesterase; assay: Inhibition of BuChE (unknown origin) by DTNB reagent based Ellman's method
How it was run: as §1, with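 “Ellman assay with DTNB read at 412 nm. AChE” for “AChE”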

Acetylcholinesterase [5] = molecular target: T1, Acetylcholinesterase; assay: Non-competitive inhibition of AChE in human erythrocytes measured at 2 mins interval for 10 mins by Dixon plot analysis; assay type: cell-based, Erythrocyte
How it was run: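 Human AChE kinetics in the Ellman DTNB assay. Inhibitor at 25, 50 and 100 nM, each with six ATCI concentrations, against an inhibitor-free series. Activity read every 2 min over 10 min. Km and Vmax from Michaelis–Menten non-linear regression; mechanism from Lineweaver–Burk plots; Ki from Dixon plot over four inhibitor concentrations and from slope/intercept replots. Triplicate.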

[6] = Neuroprotective activity in human MC65 cells cultured in TC-deficient medium assessed as inhibition of TC-deficiency induced oxidative stress by measuring increase in cell viability at 60 to 80 uM measured after 12 hrs by MTT assay relative to cells cultured in tetracycline containing medium; assay type: functional; details: dose 60-80 µM
How it was run: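 MC65 cells grown in MEM, PBS-washed and resuspended in MEM, then seeded at 5×10⁴ cells/well with or without TC. Compounds (80–1 μM) added to TC-free wells and incubated 12 h at 37 °C. MTT (5 mg/ml) added for a further 4 h; formazan dissolved in DMSO:H₂O 1:1 and read at 570 nm. Viability expressed as % of +TC control. Triplicate wells, three runs.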

[7] = Permeability of the compound measured after 16 hrs by PAMPA-BBB assay

T1 sequence (P22303 whole entry): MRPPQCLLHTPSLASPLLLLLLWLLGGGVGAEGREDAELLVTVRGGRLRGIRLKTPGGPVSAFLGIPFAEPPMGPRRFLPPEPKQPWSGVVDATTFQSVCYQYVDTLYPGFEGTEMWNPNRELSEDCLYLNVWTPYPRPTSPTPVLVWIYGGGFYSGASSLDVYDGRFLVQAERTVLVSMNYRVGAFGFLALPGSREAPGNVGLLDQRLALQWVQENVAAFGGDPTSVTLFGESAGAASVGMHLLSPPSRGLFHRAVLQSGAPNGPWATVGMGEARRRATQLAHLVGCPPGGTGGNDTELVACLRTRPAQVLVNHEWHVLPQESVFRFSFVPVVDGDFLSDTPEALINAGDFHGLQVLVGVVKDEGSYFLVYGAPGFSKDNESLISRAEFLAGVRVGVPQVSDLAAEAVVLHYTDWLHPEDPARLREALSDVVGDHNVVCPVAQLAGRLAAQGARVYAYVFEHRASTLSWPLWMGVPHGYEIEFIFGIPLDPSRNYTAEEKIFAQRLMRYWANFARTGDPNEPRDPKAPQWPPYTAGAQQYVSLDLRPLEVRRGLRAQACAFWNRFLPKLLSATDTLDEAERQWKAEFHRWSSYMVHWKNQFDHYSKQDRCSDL
T2 sequence (P06276 whole entry): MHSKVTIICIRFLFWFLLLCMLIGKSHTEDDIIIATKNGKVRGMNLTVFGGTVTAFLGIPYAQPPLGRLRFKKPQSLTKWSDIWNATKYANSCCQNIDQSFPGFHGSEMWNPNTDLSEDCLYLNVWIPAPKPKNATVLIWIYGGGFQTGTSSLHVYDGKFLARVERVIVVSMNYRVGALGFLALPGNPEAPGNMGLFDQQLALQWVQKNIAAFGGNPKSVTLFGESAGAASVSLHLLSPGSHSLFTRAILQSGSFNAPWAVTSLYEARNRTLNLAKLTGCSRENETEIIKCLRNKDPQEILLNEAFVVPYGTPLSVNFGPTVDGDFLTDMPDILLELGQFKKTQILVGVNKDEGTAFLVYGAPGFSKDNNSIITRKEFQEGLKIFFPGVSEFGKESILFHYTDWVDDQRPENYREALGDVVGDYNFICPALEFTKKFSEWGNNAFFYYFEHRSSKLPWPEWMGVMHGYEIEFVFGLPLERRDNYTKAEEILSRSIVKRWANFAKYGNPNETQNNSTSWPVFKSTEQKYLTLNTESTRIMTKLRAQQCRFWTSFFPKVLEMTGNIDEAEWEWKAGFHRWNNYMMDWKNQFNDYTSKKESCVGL

Compound | IC50 (Acetylcholinesterase [1]) [nM] | IC50 (Cholinesterase [2]) [nM] | also measured
CCOC(=O)c1c(C)nc(N2CCN(S(=O)(=O)c3ccc(NC(C)=O)cc3)CC2)nc1-c1ccc(OC)cc1 | 132 | > 200 | 
CCOC(=O)c1c(C)nc(N2CCN(S(=O)(=O)c3ccc(N)c(Cl)c3)CC2)nc1-c1ccc(OC)cc1 | 77.9 | 178 | 
CCOC(=O)c1c(C)nc(N2CCN(S(=O)(=O)c3ccc(N)c(OC)c3)CC2)nc1-c1ccc(OC)c(OC)c1 | 85.6 | > 200 | 
CCOC(=O)c1c(C)nc(N2CCN(S(=O)(=O)c3ccc(NC(C)=O)c(Cl)c3)CC2)nc1-c1ccccc1 | 144 | 156 | 
CCOC(=O)c1c(C)nc(N2CCN(S(=O)(=O)c3ccc(N)cc3)CC2)nc1-c1ccc(OC)c(OC)c1 | 68 | > 200 | 
CCOC(=O)c1c(C)nc(N2CCN(S(=O)(=O)c3ccc(NC(C)=O)c(F)c3)CC2)nc1-c1ccc(OC)c(OC)c1 | 76.5 | 186 | 
CCOC(=O)c1c(C)nc(N2CCN(S(=O)(=O)c3ccc(NC(C)=O)c(F)c3)CC2)nc1-c1ccccc1 | 97.4 | 194 | 
CCOC(=O)c1c(C)nc(N2CCN(S(=O)(=O)c3ccc(N)cc3)CC2)nc1-c1ccccc1 | > 200 | > 200 | 
CCOC(=O)c1c(C)nc(N2CCN(S(=O)(=O)c3ccc(NC(C)=O)c(OC)c3)CC2)nc1-c1ccc(OC)cc1 | 79.3 | 194 | 
CCOC(=O)c1c(C)nc(N2CCN(S(=O)(=O)c3ccc(N)c(F)c3)CC2)nc1-c1ccccc1 | > 200 | > 200 | 
CCOC(=O)c1c(C)nc(N2CCN(S(=O)(=O)c3ccc(NC(C)=O)cc3)CC2)nc1-c1ccccc1 | 118 | > 200 | 
CCOC(=O)c1c(C)nc(N2CCN(S(=O)(=O)c3ccc(N)cc3)CC2)nc1-c1ccc(OC)cc1 | 71.9 | 192 | 
CCOC(=O)c1c(C)nc(N2CCN(S(=O)(=O)c3ccc(N)c(OC)c3)CC2)nc1-c1ccccc1 | 84.6 | 184 | 
CCOC(=O)c1c(C)nc(N2CCN(S(=O)(=O)c3ccc(NC(C)=O)cc3)CC2)nc1-c1ccc(OC)c(OC)c1 | 88.8 | 167 | 
CCOC(=O)c1c(C)nc(N2CCN(S(=O)(=O)c3ccc(NC(C)=O)c(OC)c3)CC2)nc1-c1ccccc1 | 79 | 184 | 
CCc1ccc(NC(=O)COc2c(Cl)cc(Cl)cc2S(=O)(=O)N2CCN(C(=O)c3ccco3)CC2)cc1 |  |  | IC50 (Acetylcholinesterase [3]): 5540 nM; IC50 (Cholinesterase [4]): 9150 nM
CCOC(=O)c1c(C)nc(N2CCN(S(=O)(=O)c3ccc(N)c(F)c3)CC2)nc1-c1ccc(OC)cc1 | 101 | 157 | 
CCOC(=O)c1c(C)nc(N2CCN(S(=O)(=O)c3ccc(NC(C)=O)c(Cl)c3)CC2)nc1-c1ccc(OC)cc1 | 87.6 | > 200 | 
CCOC(=O)c1c(C)nc(N2CCN(S(=O)(=O)c3ccc(NC(C)=O)c(OC)c3)CC2)nc1-c1ccc(OC)c(OC)c1 | 79.2 | > 200 | 
CCOC(=O)c1c(C)nc(N2CCN(S(=O)(=O)c3ccc(NC(C)=O)c(Cl)c3)CC2)nc1-c1ccc(OC)c(OC)c1 | 47.3 | 159 | Ki (Acetylcholinesterase [5]): 8 nM; Activity [6]: 99.41%; Papp at 16 h [7]: 24.3 ×10⁻⁶ cm/s
CCOC(=O)c1c(C)nc(N2CCN(S(=O)(=O)c3ccc(N)c(F)c3)CC2)nc1-c1ccc(OC)c(OC)c1 | 66.1 | 177 | 
CCOC(=O)c1c(C)nc(N2CCN(S(=O)(=O)c3ccc(N)c(OC)c3)CC2)nc1-c1ccc(OC)cc1 | 68.5 | 187 | 
CCOC(=O)c1c(C)nc(N2CCN(S(=O)(=O)c3ccc(NC(C)=O)c(F)c3)CC2)nc1-c1ccc(OC)cc1 | 91.9 | 168 | 
CCOC(=O)c1c(C)nc(N2CCN(S(=O)(=O)c3ccc(N)c(Cl)c3)CC2)nc1-c1ccc(OC)c(OC)c1 | 51.4 | 153 | Papp at 16 h [7]: 23.7 ×10⁻⁶ cm/s
CCOC(=O)c1c(C)nc(N2CCN(S(=O)(=O)c3ccc(N)c(Cl)c3)CC2)nc1-c1ccccc1 | 79.1 | 137 | 
